pIC50: −log10 of the molar value. Active and inactive are the calls of the source. No cut-off for these calls is given here.

For assay [1], the target named is T1, Signal transducer and activator of transcription 2 (Homo sapiens, UniProt P52630). Put plainly: Induction of STAT2 degradation in human SUP-M2 cells at 0.25 to 100 uM incubated for 14 hrs by Western blot analysis. It is filed as cell-based. Particulars: SUPM2, dose 0.25-100 µM. An outline of the steps:
(§1)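 SU-DHL-1 or SUP-M2 cells treated over 25 nM to 100 μM. STAT family proteins assessed by Western blot.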
For orientation: In western blotting, separated proteins are transferred to a membrane and probed.

For assay [2], the target named is Signal transducer and activator of transcription 3 (Homo sapiens, UniProt P40763). Put plainly: Induction of STAT3 degradation in human SU-DHL-1 cells at 0.25 to 100 uM incubated for 14 hrs by Western blot analysis. It is filed as cell-based. Particulars: dose 0.25-100 µM.
Signal transducer and activator of transcription 3, sequence (P40763 whole entry): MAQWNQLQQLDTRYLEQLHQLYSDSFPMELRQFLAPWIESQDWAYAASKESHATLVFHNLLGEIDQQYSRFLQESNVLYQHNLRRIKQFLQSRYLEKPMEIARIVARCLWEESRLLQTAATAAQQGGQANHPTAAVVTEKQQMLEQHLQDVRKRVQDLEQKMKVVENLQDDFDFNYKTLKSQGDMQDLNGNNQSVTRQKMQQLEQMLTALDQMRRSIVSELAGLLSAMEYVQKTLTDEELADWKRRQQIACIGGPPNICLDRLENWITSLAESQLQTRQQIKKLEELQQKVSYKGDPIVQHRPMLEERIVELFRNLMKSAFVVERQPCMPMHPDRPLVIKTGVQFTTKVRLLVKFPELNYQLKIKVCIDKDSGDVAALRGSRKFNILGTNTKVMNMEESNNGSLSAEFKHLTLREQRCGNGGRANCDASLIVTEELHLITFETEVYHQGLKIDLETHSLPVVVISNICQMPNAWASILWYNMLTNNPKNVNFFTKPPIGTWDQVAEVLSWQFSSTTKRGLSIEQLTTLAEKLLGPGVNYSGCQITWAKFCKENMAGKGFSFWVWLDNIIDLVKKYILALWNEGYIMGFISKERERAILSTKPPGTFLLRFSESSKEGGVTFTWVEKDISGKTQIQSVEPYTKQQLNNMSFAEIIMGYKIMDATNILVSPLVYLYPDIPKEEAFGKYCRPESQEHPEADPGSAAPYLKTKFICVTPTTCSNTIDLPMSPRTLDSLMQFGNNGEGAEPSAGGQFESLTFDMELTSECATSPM
For assay [3], the system named is SU-DHL-1. Put plainly: Antiproliferative activity against human SU-DHL-1 cells assessed as cell growth inhibition incubated for 4 days by CellTiter-Glo asssay. Format: functional, cell-based. Particulars: SU-DHL-1, 96 h. An outline of the steps:
(§2)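 Growth inhibition tested in MOLM-16 acute leukemia and SU-DHL-1 and SUP-M2 lymphoma cell lines.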

The target in assay [4] is T2, Signal transducer and activator of transcription 5A (Homo sapiens) (UniProt P42229).
T2 sequence (whole entry): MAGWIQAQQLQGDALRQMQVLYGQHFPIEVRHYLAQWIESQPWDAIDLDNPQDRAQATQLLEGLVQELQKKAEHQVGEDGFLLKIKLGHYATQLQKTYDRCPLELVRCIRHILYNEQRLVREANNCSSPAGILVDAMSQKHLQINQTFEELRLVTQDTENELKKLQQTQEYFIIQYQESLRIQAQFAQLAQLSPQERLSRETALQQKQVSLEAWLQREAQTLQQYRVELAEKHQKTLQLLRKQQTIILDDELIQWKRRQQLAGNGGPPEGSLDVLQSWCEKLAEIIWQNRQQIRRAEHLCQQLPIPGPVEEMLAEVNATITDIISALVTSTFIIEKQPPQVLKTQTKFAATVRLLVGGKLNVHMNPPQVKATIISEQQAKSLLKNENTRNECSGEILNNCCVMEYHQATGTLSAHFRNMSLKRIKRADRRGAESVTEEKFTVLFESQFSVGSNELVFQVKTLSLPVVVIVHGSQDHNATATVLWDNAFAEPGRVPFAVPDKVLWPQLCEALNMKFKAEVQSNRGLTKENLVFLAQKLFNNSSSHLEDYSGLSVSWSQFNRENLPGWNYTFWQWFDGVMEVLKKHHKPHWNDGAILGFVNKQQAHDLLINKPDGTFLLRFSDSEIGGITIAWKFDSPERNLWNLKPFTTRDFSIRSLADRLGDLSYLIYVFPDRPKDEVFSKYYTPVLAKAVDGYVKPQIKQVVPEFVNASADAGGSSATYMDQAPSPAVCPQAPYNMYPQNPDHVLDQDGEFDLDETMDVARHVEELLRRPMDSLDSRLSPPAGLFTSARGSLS
Put plainly: Induction of STAT5 degradation in human MOLM16 cells at 0.25 to 100 uM incubated for 4 hrs by Western blot analysis. Format: cell-based. The following applies: dose 0.25-100 µM. An outline of the steps: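 Cells treated 4 h with compounds across 25 nM to 100 μM; STAT proteins detected by Western blot with GAPDH as loading control; STAT3 DC50 estimated by densitometry of STAT3 relative to GAPDH. Applies to MOLM-16 for all STATs, and to SU-DHL-1 and SUP-M2 for STAT3.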

Assay [5] can be described thus: Antiproliferative activity against human SUP-M2 cells assessed as cell growth inhibition incubated for 4 days by CellTiter-Glo asssay. It is filed as functional, cell-based, SUPM2. The following applies: SUP-M2, 96 h. An outline of the steps: as §2
In general terms: In ATP-based viability assays light output follows the ATP content of the culture.

Assay [6] concerns the target T3, Signal transducer and activator of transcription 1-alpha/beta (Homo sapiens) (UniProt P42224).
T3 sequence (whole entry): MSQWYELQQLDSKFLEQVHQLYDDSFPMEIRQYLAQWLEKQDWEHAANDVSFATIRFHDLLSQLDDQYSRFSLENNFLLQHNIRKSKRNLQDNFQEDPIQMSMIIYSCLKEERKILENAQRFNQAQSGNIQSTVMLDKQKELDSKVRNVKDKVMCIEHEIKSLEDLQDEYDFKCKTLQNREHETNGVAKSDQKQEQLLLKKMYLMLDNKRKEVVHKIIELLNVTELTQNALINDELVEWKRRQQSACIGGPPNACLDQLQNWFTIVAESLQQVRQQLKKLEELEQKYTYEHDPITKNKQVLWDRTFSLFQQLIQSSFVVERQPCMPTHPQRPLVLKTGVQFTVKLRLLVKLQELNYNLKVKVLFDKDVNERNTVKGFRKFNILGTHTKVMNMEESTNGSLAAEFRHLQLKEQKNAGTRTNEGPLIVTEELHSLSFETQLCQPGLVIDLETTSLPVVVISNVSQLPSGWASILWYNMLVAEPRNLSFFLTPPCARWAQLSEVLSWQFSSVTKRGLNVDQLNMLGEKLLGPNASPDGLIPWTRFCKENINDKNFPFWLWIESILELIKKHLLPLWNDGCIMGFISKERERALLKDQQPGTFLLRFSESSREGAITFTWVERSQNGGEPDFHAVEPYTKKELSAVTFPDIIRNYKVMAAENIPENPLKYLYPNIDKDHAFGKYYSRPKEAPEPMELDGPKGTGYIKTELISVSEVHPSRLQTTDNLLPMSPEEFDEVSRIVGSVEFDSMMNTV
Put plainly: Induction of STAT1 degradation in human SU-DHL-1 cells at 0.25 to 100 uM incubated for 14 hrs by Western blot analysis. Format: cell-based. Particulars: dose 0.25-100 µM. An outline of the steps: as §1

The target in assay [7] is T3, Signal transducer and activator of transcription 1-alpha/beta (Homo sapiens). Put plainly: Induction of STAT1 degradation in human SUP-M2 cells at 0.25 to 100 uM incubated for 14 hrs by Western blot analysis. Format: cell-based. Particulars: SUPM2, dose 0.25-100 µM. An outline of the steps:
as §1

The target of assay [8] is T1, Signal transducer and activator of transcription 2. Put plainly: Induction of STAT2 degradation in human SU-DHL-1 cells at 0.25 to 100 uM incubated for 14 hrs by Western blot analysis. It is filed as cell-based. The following applies: dose 0.25-100 µM. An outline of the steps: as §1

T1 sequence (P52630 whole entry): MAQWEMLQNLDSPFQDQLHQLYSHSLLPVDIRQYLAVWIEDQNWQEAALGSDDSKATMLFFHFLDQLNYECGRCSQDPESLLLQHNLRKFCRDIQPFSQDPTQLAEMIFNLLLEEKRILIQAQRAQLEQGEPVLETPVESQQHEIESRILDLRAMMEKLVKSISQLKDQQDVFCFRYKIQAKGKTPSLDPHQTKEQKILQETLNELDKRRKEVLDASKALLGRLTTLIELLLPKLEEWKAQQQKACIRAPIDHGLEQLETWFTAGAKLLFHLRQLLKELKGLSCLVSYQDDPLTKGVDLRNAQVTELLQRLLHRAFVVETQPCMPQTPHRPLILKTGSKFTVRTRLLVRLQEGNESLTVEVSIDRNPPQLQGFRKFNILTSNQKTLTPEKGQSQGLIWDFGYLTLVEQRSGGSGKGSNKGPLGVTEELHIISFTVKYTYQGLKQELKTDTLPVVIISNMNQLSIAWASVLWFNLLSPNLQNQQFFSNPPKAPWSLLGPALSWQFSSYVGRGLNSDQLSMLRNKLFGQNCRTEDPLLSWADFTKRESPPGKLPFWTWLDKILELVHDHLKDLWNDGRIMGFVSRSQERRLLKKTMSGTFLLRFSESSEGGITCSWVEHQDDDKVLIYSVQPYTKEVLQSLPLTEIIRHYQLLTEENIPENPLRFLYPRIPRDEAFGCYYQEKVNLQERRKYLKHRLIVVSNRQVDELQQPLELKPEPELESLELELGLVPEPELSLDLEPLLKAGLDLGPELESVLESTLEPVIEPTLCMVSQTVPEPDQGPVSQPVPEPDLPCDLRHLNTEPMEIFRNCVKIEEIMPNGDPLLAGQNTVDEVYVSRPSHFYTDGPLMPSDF

As for `NC(=O)CC[C@H](NC(=O)[C@@H]1CC[C@@H]2CCN(C(=O)CCCCCC#Cc3cccc4c3CN(C3CCC(=O)NC3=O)C4=O)C[C@H](NC(=O)c3cc4cc(C(=O)P(=O)(O)O)ccc4[nH]3)C(=O)N21)C(=O)NC(c1ccccc1)c1ccccc1` (some centres not stated), the result in assay [1], in assay [4], in assay [6], in assay [7] and in assay [8] was inactive. Moreover, the result in assay [2] was Active. The results for the pIC50 in assay [3] and in assay [5] were 5.59 and 6.34, respectively.
Turning to `NC(=O)CC[C@H](NC(=O)[C@@H]1CC[C@@H]2CCN(C(=O)CCCCCC#Cc3cccc4c3CN(C3CCC(=O)NC3=O)C4=O)C[C@H](NC(=O)c3cc4cc(C(F)(F)P(=O)(O)O)ccc4[nH]3)C(=O)N21)C(=O)NC(c1ccccc1)c1ccccc1` (some centres not stated), the outcome in assay [2] was inactive. The pIC50 in assay [3] is 5.47; in assay [5], 6.28.
Take `CC(=O)N1CC[C@H]2CC[C@@H](C(=O)N[C@@H](CCC(N)=O)C(=O)NC(c3ccccc3)c3ccccc3)N2C(=O)[C@@H](NC(=O)c2cc3cc(C(F)(F)P(=O)(O)O)ccc3[nH]2)C1`: the outcome in assay [1], in assay [2], in assay [4], in assay [6], in assay [7] and in assay [8] was inactive. The negative-log IC50 (pIC50) in assay [3] and in assay [5] was under 5.00 in each case.
With `CC(=O)N1CC[C@H]2CC[C@@H](C(=O)N[C@@H](CCC(N)=O)C(=O)NC(c3ccccc3)c3ccccc3)N2C(=O)[C@@H](NC(=O)c2cc3cc(C(=O)P(=O)(O)O)ccc3[nH]2)C1`, the outcome in assay [1], in assay [2], in assay [4], in assay [6], in assay [7] and in assay [8] was inactive. Further, the pIC50 in assay [3] and in assay [5] was under 5.00 each time.

Broadly, the pIC50 is −log10 of the IC50, conventionally taken in molar units.

(Values after ChEMBL document CHEMBL4706770, “SD-91 as A Potent and Selective STAT3 Degrader Capable of Achieving Complete and Long-Lasting Tumor Regression” (ACS Med Chem Lett, 2021).)
